TDP2 inh: TDP2 (human) inhibition, absorbance primary screen; inhibition, % at 12.8 µM; recombinant TDP2, T5PNP hydrolysis, p-nitrophenol absorbance 415 nm; actives 0.34% (n = 370,000); O95551;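 active = inhibition above the mean of all tested compounds plus 3 SD, set per campaign, cut at about 25% in these data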
Target sequence (O95551 whole entry, looked up): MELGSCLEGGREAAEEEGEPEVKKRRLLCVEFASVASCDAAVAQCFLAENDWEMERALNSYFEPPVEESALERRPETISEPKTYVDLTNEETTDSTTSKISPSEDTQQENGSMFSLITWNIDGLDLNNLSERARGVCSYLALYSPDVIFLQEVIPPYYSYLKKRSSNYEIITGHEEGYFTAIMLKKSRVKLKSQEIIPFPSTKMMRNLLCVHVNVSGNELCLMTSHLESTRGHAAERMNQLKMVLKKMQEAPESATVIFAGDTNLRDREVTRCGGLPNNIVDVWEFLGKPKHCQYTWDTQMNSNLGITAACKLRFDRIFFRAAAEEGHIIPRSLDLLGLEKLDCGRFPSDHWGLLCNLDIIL
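System – recombinant human TDP2 · Quantity – TDP2 enzyme at 120 nM final · Doses – single concentration, 12.8 µM nominal, with 1% DMSO · Incubation – 2 h at 37 °C · Measured by – epi absorbance of p-nitrophenol freed from T5PNP by hydrolysis · Read-out – % inhibition relative to enzyme-containing and enzyme-free wells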
LEDGF integ inh: blocks HIV-1 LEDGF/p75-dependent DNA integration; TR-FRET IN-LEDGF/p75 DNA integration, Eu/Cy5; inhibition, % at 3.7 µM; actives 0.64% (n = 370,000);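 active = inhibition above the screen-wide mean plus 3 SD, cut at about 13% in these data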;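 note: signal is the Cy5 over europium emission ratio at 671 and 618 nm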
MBD2 inh: inhibitors of human MBD2 binding to methylated oligonucleotide | TR-FRET | actives 0.31% (n = 370,000) | inhibition, % at 4.4 µM; in the data active = inhibition above about 13%
UHRF1 binding: blocks human UHRF1 binding to methylated DNA. Q96T88. UHRF1 binding to methylated oligo, TR-FRET. inhibition, % at 4.4 µM. actives 0.75% (n = 370,000); in the data active = inhibition above about 21%;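 note: UHRF1 SRA domain binding a hemimethylated CpG hairpin DNA probe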
Rin1 Abl inh: human Rin1-Abl interaction inhibition; AID 588664; TR-FRET Rin1/Abl binding, biochemical; P00519+Q13671; inhibition, % at 7.35 µM; actives 0.4% (n = 360,000); in the data active = inhibition above about 5%, passing the limit was not always enough
Rin1-Abl confirm: Rin1-Abl interaction inhibition confirmation; shares compounds with Rin1 Abl inh; TR-FRET Rin1-Abl binding, purified proteins; inhibition, % at 7.35 µM; actives 49% (n = 1,300)
GFP quench-1: GFP fluorescence interference artifact; inhibition, % at 6.75 µM; AID 602125; actives 8.5% (n = 1,300); inhibitors/quenchers counterscreen; shares compounds with Rin1 Abl inh;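 note: ABL1-eGFP fusion protein alone without its partner RIN1-SBP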
GFP quench DR: counter-screen for Rin1-Abl inhibitors: GFP quenchers, dose response; AID 602182; shares compounds with Rin1 Abl inh; 230 tested, under 10 active; GFP fluorescence interference/quenching counterscreen; IC50, µM; call rule not given here;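 note: ABL1-eGFP fusion protein alone without its RIN1 binding partner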
GFP quench-2: counter-screen for Rin1-Abl interaction inhibitors: GFP fluorescence quenching. shares compounds with Rin1 Abl inh. GFP fluorescence quenching counterscreen, biochemical. IC50, µM. 25 tested, under 10 active. AID 602397; call rule not given here
A number is an active result; 0 = inactive; - = not tested or not shown. This is a sample that favours compounds with a hit; in the whole collection about 1.9% have one here. Cut-off read from the data, not from the text of the source, unless noted: active = inhibition above about 6.5%; inactive = the rest.

SMILES	TDP2 inh	LEDGF integ inh	MBD2 inh	UHRF1 binding	Rin1 Abl inh	Rin1-Abl confirm	GFP quench-1	others
COc1ccccc1C(=O)NCc1ccccc1	0	0	0	0	0	-	-
O=C(NC1CCCC1)c1ccc(CS(=O)Cc2ccccc2Cl)o1 (configuration not stated)	0	0	0	0	18	0	0
CCN1CCN(Cc2oc(CO)cc(=O)c2O)CC1	0	0	0	0	5.0	0	0
CN(C)CCNc1ncnc2c1sc1nc(N3CCOCC3)c3c(c12)CC(C)(C)SC3	0	0	0	0	27.0	25.9	0	GFP quench DR=0
CC[C@]12c3[nH]c4ccc(Cl)cc4c3CCN1C(=O)[C@@H](CC(=O)NCc1cccc(C(F)(F)F)c1)C[C@@H]2C(=O)N1CCN(C(=O)c2ccco2)CC1	0	0	0	0	0	-	-
CC(=O)N1CCCN(S(=O)(=O)c2ccc3c(c2)c(=O)n(C)c(=O)n3C)CC1	0	0	0	0	-	-	-
Cc1ccc(NC2CCCN(C(=O)c3cc4ncccn4n3)C2)cc1C (configuration not stated)	0	0	0	0	37	0	0
COc1ccc(OCc2cc(C(=O)NC(C)Cc3cccnc3)no2)c(Cl)c1 (configuration not stated)	0	0	0	0	0	-	-
CC(C)OC(=O)CSc1nnc(Cc2ccccc2)n1C	0	0	0	0	8.9	0	0
Cc1nc(N/N=C/c2ccc(O)cc2O)cc(N2CCOCC2)n1	0	0	0	0	36.0	44.5	0	GFP quench DR=0
O=S1(=O)c2ccc(N3CCSCC3)cc2Oc2ccccc2CN1Cc1cn(Cc2cccc(C(F)(F)F)c2)nn1	0	0	0	0	-	-	-
O=C(COc1ccc(F)cc1)NCC1(N2CCOCC2)CCCCC1	0	0	0	0	11.0	0	0
O=C(OCCCOC(=O)c1ccc(O)cc1)c1ccc(O)cc1	0	0	0	0	19.5	16.8	0
OC[C@@H]1CN(Cc2ccc(Cl)cc2)C[C@H](n2cnc3c(NC4CC4)ncnc32)O1	0	0	0	0	17	20	0	GFP quench DR=0
O=C(Nc1ccccc1)OCCN1C(=O)CCC12CCC(c1ccc(Cl)cc1)CC2 (configuration not stated)	0	0	0	0	-	-	-
Cc1ccc(CN2C(=O)N/C(=C\c3ccc(-c4ccc(C(=O)O)cc4C)o3)C2=O)cc1	0	0	0	0	0	-	-
Cc1cc(/C=N/NC(=O)c2ccncc2)c(C)n1-c1ccccc1	0	0	0	0	0	-	-
CCC(c1nc2ccccc2c(=O)n1CCCn1ccnc1)N1C(=O)c2ccccc2C1=O (configuration not stated)	0	0	0	0	15.0	21.0	0	GFP quench DR=0
CCCOc1ccc(/C=N/NC(=O)CSc2ccccn2)cc1OC	0	0	0	0	16	22	0	GFP quench DR=0
Cc1ccc(Nc2nc3ccccc3s2)c(C)c1	0	0	0	0	6.9	0	0
CCOC(=O)CCCCCC(=O)Nc1ccc2c(c1)C(=O)N([C@@H](C)CO)C[C@@H](C)[C@H](CN(C)S(=O)(=O)c1cccs1)OCCCC[C@H](C)O2	0	0	0	0	8.2	0	0
CCOC(=O)[C@@]12CCC3=C1N(CCC3)C(=O)[C@H](CC(=O)NCCCCc1ccccc1)C2	0	0	0	0	-	-	-
Cc1cc(C)nc(NC(=O)c2c(Cl)cccc2Cl)n1	0	0	0	0	4.4	0	0
CCCCNC(=O)C[C@H]1C[C@@]2(C(=O)OC)C(=C[C@H](COCc3ccccc3)O[C@@H]2C)N(Cc2ccccc2)C1=O	0	0	0	0	-	-	-
Cn1c(Cc2ccccc2)nnc1SCC(=O)Nc1ccccc1	0	0	0	0	0	-	-
SMILES	TDP2 inh	LEDGF integ inh	MBD2 inh	UHRF1 binding	Rin1 Abl inh	Rin1-Abl confirm	GFP quench-1	others
O=C(CC1Sc2ccccc2NC1=O)NCc1cccc(Cl)c1 (configuration not stated)	0	0	0	0	0	-	-
COCCCNC(=O)C[C@H]1C[C@@]2(C(=O)OC)C(=C[C@H](C(C)C)O[C@@H]2C2CC2)N(Cc2cccc3ccccc23)C1=O	0	0	0	0	-	-	-
CCN(C(=O)Cc1ccc(NC2=NC3CS(=O)(=O)CC3S2)cc1)c1ccccc1 (configuration not stated)	0	0	0	0	14.6	11.0	0
COc1ccc(CCNC(=O)c2c(N)no[n+]2[O-])cc1OC	0	0	0	0	6.6	0	0
COc1ccc(S[C@]2(C(=O)N(C)C)CC(=O)N(c3ccc(C#N)cc3)[C@@H]2c2ccc(OC)cc2)cc1	0	0	0	0	-	-	-
COC(=O)[C@]12C[C@H](CC(=O)NCc3cccc4ccccc34)C(=O)N(Cc3ccc(Cl)cc3Cl)C1=C[C@H](C1CCCC1)O[C@@H]2C	0	0	0	0	-	-	-
CCCCN1C(=O)N(C)C2NC(=O)NC21 (configuration not stated)	0	0	0	0	66.1	75.5	0	GFP quench DR=0
CC(C)C[C@H]1COc2cc(NCCO)ccc2S(=O)(=O)N1	0	0	0	0	-	-	-
O=C1OC(c2ccccc2)=N/C1=C\C=C\c1ccccc1[N+](=O)[O-]	0	0	0	0	0	-	-
Cc1ccc(-c2cc(-c3nnc(SCC(=O)N4c5ccccc5Sc5ccccc54)n3N)[nH]n2)cc1	0	0	0	0	-	-	-
Brc1ccc(-c2csc(N3CCNCC3)n2)cc1	0	0	0	0	-	-	-
COc1ccc(OC)c(CCNC(=O)Cc2ccc(NC3=NC4CS(=O)(=O)CC4S3)cc2)c1 (configuration not stated)	0	0	0	0	11.1	13.3	0
CC(C)c1nc2oc3c(NCCO)ncnc3c2c2c1COC(C)(C)C2	0	0	0	0	7.7	7.7	0

Source: PubChem
